According to ChEMBL document CHEMBL1128719, “The synthesis, structure-activity, and structure-side effect relationships of a series of 8-alkoxy- and 5-amino-8-alkoxyquinolone antibacterial agents” (J Med Chem, 1995):
Values after ≈ are worked out from the molar mass of the structure shown.

Experiments:
Streptococcus pneumoniae = assay: In vitro antibacterial activity was tested for Streptococcus pneumoniae SV-1; format: functional
Method in brief: (§1)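 Microtitration (microdilution) MIC determination in μg/mL against a panel of Gram-positive, Gram-negative and anaerobic organisms. Values come from duplicate or triplicate experiments and are stated accurate to ±50%.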

Clostridium perfringens = assay: In vitro antibacterial activity against Clostridium perfringens CP 3-1; format: functional
Clostridioides difficile = assay: In vitro antibacterial activity was tested for Clostridium diff CD1-1; format: functional
Escherichia coli [1] = assay: In vitro antibacterial activity was tested for Escherichia coli H560; format: functional; method in brief: as §1
Enterococcus faecalis = assay: In vitro antibacterial activity was tested for Streptococcus faecalis MGH-2; format: functional; method in brief: as §1
Klebsiella pneumoniae = assay: In vitro antibacterial activity was tested for Klebsiella pneumoniae MGH-2; format: functional; method in brief: as §1
Cutibacterium acnes = assay: In vitro antibacterial activity was tested for Propion acnes PA5-1; format: functional; method in brief: as §1
Providencia rettgeri = assay: In vitro antibacterial activity was tested for Providencia rettgeri H1771; format: functional; method in brief: as §1
Staphylococcus aureus [2] = assay: In vitro antibacterial activity was tested for Staphylococcus aureus H228; format: functional; method in brief: as §1
Escherichia coli [3] = assay: In vitro antibacterial activity was tested for Escherichia coli Vogel; format: functional; method in brief: as §1
Bacteroides fragilis = assay: In vitro antibacterial activity against Bacteroides fragilis BFA; format: functional; method in brief: as §1
Enterobacter cloacae = assay: In vitro antibacterial activity was tested for Enterobacter cloacae HA2646; format: functional
Streptococcus pyogenes = assay: In vitro antibacterial activity was tested for Streptococcus pyogenes C203; format: functional; method in brief: as §1
Staphylococcus aureus [4] = assay: In vitro antibacterial activity was tested for Staphylococcus aureus UC-76; format: functional; method in brief: as §1
Pseudomonas aeruginosa = assay: In vitro antibacterial activity was tested for Pseudomonas aeruginosa UI-18; format: functional; method in brief: as §1
[5] = tested on: Peptoniphilus asaccharolyticus; assay: In vitro antibacterial activity was tested for Pepto asac PA 3-1; format: functional; method in brief: as §1
V79 = assay: Clonogenic cytotoxicity against Chinese hamster V-79 cells; format: functional, cell-based; conditions: Cricetulus griseus

In the case of `CCOc1c(N2CCCC(N)C2)c(F)c(N)c2c(=O)c(C(=O)O)cn(C3CC3)c12` (stereo not given), the MIC (Streptococcus pneumoniae) is reported as 0.025 µg/mL (≈ 0.0618 µM), the MIC (Clostridium perfringens) is reported as 0.4 µg/mL (≈ 0.989 µM) and the MIC (Clostridioides difficile) is reported as 6.3 µg/mL (≈ 15.6 µM). For the same compound, the MIC (Escherichia coli [1]) was 0.1 µg/mL (≈ 0.247 µM), the MIC (Enterococcus faecalis) was 0.1 µg/mL (≈ 0.247 µM) and the MIC (Klebsiella pneumoniae) was 0.4 µg/mL (≈ 0.989 µM). It also gave an MIC (Cutibacterium acnes) of 3.1 µg/mL (≈ 7.66 µM), an MIC (Providencia rettgeri) of 0.8 µg/mL (≈ 1.98 µM) and an MIC (Staphylococcus aureus [2]) of 0.05 µg/mL (≈ 0.124 µM). The MIC (Escherichia coli [3]) was 0.2 µg/mL (≈ 0.495 µM), the MIC (Bacteroides fragilis) was 3.1 µg/mL (≈ 7.66 µM) and the MIC (Enterobacter cloacae) was 0.2 µg/mL (≈ 0.495 µM). For the same compound, the MIC (Streptococcus pyogenes) was 0.05 µg/mL (≈ 0.124 µM), the MIC (Staphylococcus aureus [4]) was 0.013 µg/mL (≈ 0.0321 µM) and the MIC (Pseudomonas aeruginosa) was 3.1 µg/mL (≈ 7.66 µM). It also gave an MIC [5] of 0.8 µg/mL (≈ 1.98 µM).

Compound `CCNCC1CCN(c2c(F)cc3c(=O)c(C(=O)O)cn(C4CC4)c3c2OC)C1` (stereo not given) has an MIC (Streptococcus pneumoniae) of 0.013 µg/mL (≈ 0.0322 µM), an MIC (Clostridium perfringens) of 0.05 µg/mL (≈ 0.124 µM) and an MIC (Clostridioides difficile) of 0.2 µg/mL (≈ 0.496 µM). The MIC (Escherichia coli [1]) was 0.05 µg/mL (≈ 0.124 µM), the MIC (Enterococcus faecalis) was 0.025 µg/mL (≈ 0.062 µM) and the MIC (Klebsiella pneumoniae) was 0.2 µg/mL (≈ 0.496 µM). For the same compound, the MIC (Cutibacterium acnes) was 0.4 µg/mL (≈ 0.991 µM), the MIC (Providencia rettgeri) was 0.4 µg/mL (≈ 0.991 µM) and the MIC (Staphylococcus aureus [2]) was 0.025 µg/mL (≈ 0.062 µM). The MIC (Escherichia coli [3]) was 0.1 µg/mL (≈ 0.248 µM), the MIC (Bacteroides fragilis) was 0.4 µg/mL (≈ 0.991 µM) and the MIC (Enterobacter cloacae) was 0.1 µg/mL (≈ 0.248 µM). For the same compound, the MIC (Streptococcus pyogenes) was 0.013 µg/mL (≈ 0.0322 µM), the MIC (Staphylococcus aureus [4]) was 0.006 µg/mL (≈ 0.0149 µM) and the MIC (Pseudomonas aeruginosa) was 1.6 µg/mL (≈ 3.97 µM). For the same compound, the MIC [5] was 0.2 µg/mL (≈ 0.496 µM).

`COc1c(N2CCCC(CN)C2)c(F)c(N)c2c(=O)c(C(=O)O)cn(C3CC3)c12` (stereo not given) showed an MIC (Streptococcus pneumoniae) of 0.025 µg/mL (≈ 0.0618 µM), an MIC (Clostridium perfringens) of 0.2 µg/mL (≈ 0.495 µM) and an MIC (Clostridioides difficile) of 1.6 µg/mL (≈ 3.96 µM). For the same compound, the MIC (Escherichia coli [1]) was 0.1 µg/mL (≈ 0.247 µM), the MIC (Enterococcus faecalis) was 0.025 µg/mL (≈ 0.0618 µM) and the MIC (Klebsiella pneumoniae) was 0.4 µg/mL (≈ 0.989 µM). It also gave an MIC (Cutibacterium acnes) of 1.6 µg/mL (≈ 3.96 µM), an MIC (Providencia rettgeri) of 0.8 µg/mL (≈ 1.98 µM) and an MIC (Staphylococcus aureus [2]) of 0.05 µg/mL (≈ 0.124 µM). For the same compound, the MIC (Escherichia coli [3]) was 0.1 µg/mL (≈ 0.247 µM), the MIC (Bacteroides fragilis) was 3.1 µg/mL (≈ 7.66 µM) and the MIC (Enterobacter cloacae) was 0.2 µg/mL (≈ 0.495 µM). It also gave an MIC (Streptococcus pyogenes) of 0.025 µg/mL (≈ 0.0618 µM), an IC50 (V79) of 140 µg/mL (≈ 346 µM) and an MIC (Staphylococcus aureus [4]) of 0.006 µg/mL (≈ 0.0148 µM). The MIC (Pseudomonas aeruginosa) was 3.1 µg/mL (≈ 7.66 µM) and the MIC [5] was 0.8 µg/mL (≈ 1.98 µM).

For `COc1c(N2CCNCC2)c(F)cc2c(=O)c(C(=O)O)cn(C3CC3)c12`, the MIC (Streptococcus pneumoniae) was 0.1 µg/mL (≈ 0.277 µM), the MIC (Clostridium perfringens) was 0.4 µg/mL (≈ 1.11 µM) and the MIC (Clostridioides difficile) was 1.6 µg/mL (≈ 4.43 µM). The MIC (Escherichia coli [1]) was 0.025 µg/mL (≈ 0.0692 µM), the MIC (Enterococcus faecalis) was 0.2 µg/mL (≈ 0.553 µM) and the MIC (Klebsiella pneumoniae) was 0.1 µg/mL (≈ 0.277 µM). The MIC (Cutibacterium acnes) was 0.4 µg/mL (≈ 1.11 µM), the MIC (Providencia rettgeri) was 0.1 µg/mL (≈ 0.277 µM) and the MIC (Staphylococcus aureus [2]) was 0.2 µg/mL (≈ 0.553 µM). It also gave an MIC (Escherichia coli [3]) of 0.05 µg/mL (≈ 0.138 µM), an MIC (Bacteroides fragilis) of 0.8 µg/mL (≈ 2.21 µM) and an MIC (Enterobacter cloacae) of 0.025 µg/mL (≈ 0.0692 µM). For the same compound, the MIC (Streptococcus pyogenes) was 0.1 µg/mL (≈ 0.277 µM), the MIC (Staphylococcus aureus [4]) was 0.05 µg/mL (≈ 0.138 µM) and the MIC (Pseudomonas aeruginosa) was 0.8 µg/mL (≈ 2.21 µM). It also gave an MIC [5] of 3.1 µg/mL (≈ 8.58 µM).

Compound `COc1c(N2CCC(CN)CC2)c(F)cc2c(=O)c(C(=O)O)cn(C3CC3)c12` has an MIC (Streptococcus pneumoniae) of 0.025 µg/mL (≈ 0.0642 µM), an MIC (Clostridium perfringens) of 0.4 µg/mL (≈ 1.03 µM) and an MIC (Clostridioides difficile) of 0.8 µg/mL (≈ 2.05 µM). The MIC (Escherichia coli [1]) was 0.1 µg/mL (≈ 0.257 µM), the MIC (Enterococcus faecalis) was 0.05 µg/mL (≈ 0.128 µM) and the MIC (Klebsiella pneumoniae) was 0.2 µg/mL (≈ 0.514 µM). The MIC (Cutibacterium acnes) was 0.4 µg/mL (≈ 1.03 µM), the MIC (Providencia rettgeri) was 0.4 µg/mL (≈ 1.03 µM) and the MIC (Staphylococcus aureus [2]) was 0.1 µg/mL (≈ 0.257 µM). It also gave an MIC (Escherichia coli [3]) of 0.1 µg/mL (≈ 0.257 µM), an MIC (Bacteroides fragilis) of 0.8 µg/mL (≈ 2.05 µM) and an MIC (Enterobacter cloacae) of 0.1 µg/mL (≈ 0.257 µM). It also gave an MIC (Streptococcus pyogenes) of 0.025 µg/mL (≈ 0.0642 µM), an IC50 (V79) of 94 µg/mL (≈ 241 µM) and an MIC (Staphylococcus aureus [4]) of 0.05 µg/mL (≈ 0.128 µM). It also gave an MIC (Pseudomonas aeruginosa) of 1.6 µg/mL (≈ 4.11 µM) and an MIC [5] of 0.4 µg/mL (≈ 1.03 µM).

`COc1c(N2CC[C@H](N)C2)c(F)cc2c(=O)c(C(=O)O)cn(C3CC3)c12` gave an MIC (Streptococcus pneumoniae) of 0.025 µg/mL (≈ 0.0692 µM), an MIC (Clostridium perfringens) of 0.2 µg/mL (≈ 0.553 µM) and an MIC (Clostridioides difficile) of 0.2 µg/mL (≈ 0.553 µM). The MIC (Escherichia coli [1]) was 0.025 µg/mL (≈ 0.0692 µM), the MIC (Enterococcus faecalis) was 0.05 µg/mL (≈ 0.138 µM) and the MIC (Klebsiella pneumoniae) was 0.05 µg/mL (≈ 0.138 µM). The MIC (Cutibacterium acnes) was 0.4 µg/mL (≈ 1.11 µM), the MIC (Providencia rettgeri) was 0.1 µg/mL (≈ 0.277 µM) and the MIC (Staphylococcus aureus [2]) was 0.05 µg/mL (≈ 0.138 µM). The MIC (Escherichia coli [3]) was 0.025 µg/mL (≈ 0.0692 µM), the MIC (Bacteroides fragilis) was 0.2 µg/mL (≈ 0.553 µM) and the MIC (Enterobacter cloacae) was 0.025 µg/mL (≈ 0.0692 µM). For the same compound, the MIC (Streptococcus pyogenes) was 0.025 µg/mL (≈ 0.0692 µM), the IC50 (V79) was 32 µg/mL (≈ 88.6 µM) and the MIC (Staphylococcus aureus [4]) was 0.013 µg/mL (≈ 0.036 µM). For the same compound, the MIC (Pseudomonas aeruginosa) was 0.4 µg/mL (≈ 1.11 µM) and the MIC [5] was 0.8 µg/mL (≈ 2.21 µM).

In the case of `COc1c(N2CC[C@@H](N)C2)c(F)cc2c(=O)c(C(=O)O)cn(C3CC3)c12`, the MIC (Streptococcus pneumoniae) is reported as 0.05 µg/mL (≈ 0.138 µM), the MIC (Clostridium perfringens) is reported as 0.5 µg/mL (≈ 1.38 µM) and the MIC (Clostridioides difficile) is reported as 0.8 µg/mL (≈ 2.21 µM). For the same compound, the MIC (Escherichia coli [1]) was 0.025 µg/mL (≈ 0.0692 µM), the MIC (Enterococcus faecalis) was 0.05 µg/mL (≈ 0.138 µM) and the MIC (Klebsiella pneumoniae) was 0.025 µg/mL (≈ 0.0692 µM). It also gave an MIC (Cutibacterium acnes) of 0.2 µg/mL (≈ 0.553 µM), an MIC (Providencia rettgeri) of 0.05 µg/mL (≈ 0.138 µM) and an MIC (Staphylococcus aureus [2]) of 0.05 µg/mL (≈ 0.138 µM). For the same compound, the MIC (Escherichia coli [3]) was 0.025 µg/mL (≈ 0.0692 µM), the MIC (Bacteroides fragilis) was 0.4 µg/mL (≈ 1.11 µM) and the MIC (Enterobacter cloacae) was 0.025 µg/mL (≈ 0.0692 µM). For the same compound, the MIC (Streptococcus pyogenes) was 0.05 µg/mL (≈ 0.138 µM), the MIC (Staphylococcus aureus [4]) was 0.025 µg/mL (≈ 0.0692 µM) and the MIC (Pseudomonas aeruginosa) was 0.8 µg/mL (≈ 2.21 µM). For the same compound, the MIC [5] was 0.4 µg/mL (≈ 1.11 µM).

Compound `NC1CCCN(c2c(F)cc3c(=O)c(C(=O)O)cn(C4CC4)c3c2Cl)C1` (stereo not given) has an MIC (Clostridium perfringens) of 0.1 µg/mL (≈ 0.263 µM), an MIC (Clostridioides difficile) of 0.4 µg/mL (≈ 1.05 µM) and an MIC (Cutibacterium acnes) of 0.2 µg/mL (≈ 0.527 µM). It also gave an MIC (Bacteroides fragilis) of 0.2 µg/mL (≈ 0.527 µM) and an MIC [5] of 0.4 µg/mL (≈ 1.05 µM).
